Assay outcomes from PubChem.
Rtt109 Vps75 = inhibitors of C. albicans Rtt109/Vps75 HAT, primary screen, biochemical, ThioGlo CoA-SH fluorescence, plate reader; inhibition, % at 34.9 µM; hit rate 0.16% among 330,000; purified Rtt109/Vps75, 4 h; Histone acetyltransferase RTT109 (Candida albicans (strain SC5314 / ATCC MYA-2876)), …;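 active = inhibition of at least 50% in every replicate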
Glyco luc inh = increase of ERlucT glycosylation luciferase signal, primary screen, N-linked glycosylation inhibitor project, D54 ERlucT cells, luminescence, set 2; D54 ERlucT glycosylation luciferase reporter, 24 h; percent of 100 nM tunicamycin response; reporter increase, % at 12.5 µM; hit rate 0.23% among 360,000; AID 588692, 2011;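 active = mean luciferase reporter signal, scaled so untreated is 0 and the glycosylation-blocking control 100, at or above a set limit in every replicate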;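 note: luciferase carries N-glycosylation sites so blocking glycosylation raises the light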
SR-BI HDL uptake = inhibitors of SR-BI mediated HDL lipid uptake, primary screen, ldlA[mSR-BI] cells, fluorescence, single point. hit rate 0.96% among 320,000. Scavenger receptor class B member 1 (Mus musculus), Q61009. AID 488896, 2010. ldlA[mSR-BI] CHO cells, DiI-HDL uptake fluorescence, 3 h. inhibition, % at 12.5 µM;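 active = mean replicate inhibition of at least 70% and a set share of replicates each scoring 70 or more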
Target sequence (Q61009 whole entry, looked up): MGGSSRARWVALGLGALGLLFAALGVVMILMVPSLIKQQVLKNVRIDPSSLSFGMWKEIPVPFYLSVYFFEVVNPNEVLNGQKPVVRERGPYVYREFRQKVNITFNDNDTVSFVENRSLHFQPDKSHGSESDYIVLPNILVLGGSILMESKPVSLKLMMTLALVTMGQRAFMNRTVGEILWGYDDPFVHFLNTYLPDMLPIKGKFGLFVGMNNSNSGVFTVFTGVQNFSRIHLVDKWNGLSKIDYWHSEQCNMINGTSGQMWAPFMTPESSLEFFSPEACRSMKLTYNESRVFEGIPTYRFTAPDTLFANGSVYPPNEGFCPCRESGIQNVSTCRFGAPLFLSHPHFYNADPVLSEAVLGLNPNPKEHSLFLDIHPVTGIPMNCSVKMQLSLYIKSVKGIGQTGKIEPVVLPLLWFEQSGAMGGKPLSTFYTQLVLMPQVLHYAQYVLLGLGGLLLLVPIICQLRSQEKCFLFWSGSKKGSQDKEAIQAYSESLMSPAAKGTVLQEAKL
HIV Env fusion = inhibitors of HIV-1 Env-driven cell-cell fusion, primary screen, HeLa-JRFL effector, CEM21 target cells, luciferase. inhibition, % at 12.3 µM. hit rate 1.1% among 360,000;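 active = mean replicate inhibition score of at least 50 and every replicate individually at or above 50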
PglD inh = C. jejuni PglD acetyltransferase inhibitors, primary screen, biochemical, DTNB colorimetric, single point; UDP-N-acetylbacillosamine N-acetyltransferase PglD (Campylobacter jejuni); purified PglD enzyme, DTNB colorimetric CoA detection; inhibition, % at 12.5 µM; hit rate 0.098% among 360,000; in the data active = inhibition above about 16%, passing the limit was not always enough
SR-BI uptake up = activators of SR-BI mediated DiI-HDL uptake, primary screen, ldlA[mSR-BI] CHO cells, DiI fluorescence; hit rate 0.096% among 320,000; 3 h; 100 = double the neutral-control signal; activation, % at 12.5 µM;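 active = mean replicate activation of at least 60% and every replicate at or above 60%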
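System: LDL receptor-deficient CHO ldlA cells overexpressing murine SR-BI | Timing: 3 h uptake period with compound, 37 °C | Medium: HEPES-buffered (25 mM, pH 7.4) F12 plus 0.5% BSA | Dosing: Single-point compound dose | Signal: Bottom-read fluorescence, 550/595 nm | Read-out: Retained DiI signal reflecting DiI-HDL uptake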
Hits are given with their value; ! = not active in a repeat; [ ] = another dose, or the depositor's remark. A selection: hits, their analogues and other compounds. The true share with any hit is near 1.9%.

What do the screens show for `Cc1nc2nc(-c3ccc(F)cc3)cn2nc1C`?
Rtt109 Vps75: inactive; Glyco luc inh: inactive; SR-BI HDL uptake: inactive; HIV Env fusion: inactive; SR-BI uptake up: inactive

What do the screens show for `C[C@@H]1CCCCO[C@H](CN(C)CC2CC2)[C@H](C)CN([C@H](C)CO)C(=O)c2cc(NC(=O)C3CCCCC3)ccc2O1`?
HIV Env fusion: inactive; PglD inh: inactive

What do the screens show for `CNC(=O)C[C@H]1CC[C@H]2[C@H](COc3ccc(NC(=O)NCc4ccccc4)cc3C(=O)N2C)O1`?
HIV Env fusion: inactive; PglD inh: inactive

What do the screens show for `O=C(NCc1ccc(F)cc1)[C@@H]1[C@@H](CO)[C@@H]2Cn3c(cccc3=O)[C@H]1N2C(=O)Cc1ccccn1`?
HIV Env fusion: inactive; PglD inh: inactive

What do the screens show for `COc1ccc2cc(C3CC=C(CO)CN3S(=O)(=O)c3ccccc3[N+](=O)[O-])n(C(=O)OC(C)(C)C)c2c1` (centres undefined)?
HIV Env fusion: 64.9

Results for C[C@@H](NC(=O)c1nc[nH]c1C(=O)N1CCN(c2ccccc2)CC1)c1ccccc1 ?
Rtt109 Vps75: inactive; Glyco luc inh: 27.8; SR-BI HDL uptake: inactive; HIV Env fusion: inactive; PglD inh: inactive; SR-BI uptake up: inactive

What do the screens show for `CCCOC(=O)C[N+](C)(C)CCOC1CC2CCC1(C)C2(C)C` (centres undefined)?
Rtt109 Vps75: inactive; Glyco luc inh: inactive; SR-BI HDL uptake: inactive; HIV Env fusion: inactive; SR-BI uptake up: inactive

What do the screens show for `CC(C)NC(=O)Nc1ccc2c(c1)C(=O)N([C@H](C)CO)C[C@@H](C)[C@@H](CN(C)C(=O)CCC(F)(F)F)OCCCC[C@@H](C)O2`?
HIV Env fusion: 79.4[16.7 µM]; PglD inh: inactive

How did COC1(C)CC2C(CC1OC(=O)c1cc([N+](=O)[O-])cc([N+](=O)[O-])c1)C2(C)C (centres undefined) do in these assays?
Rtt109 Vps75: inactive; Glyco luc inh: inactive; SR-BI HDL uptake: 93.2!; HIV Env fusion: inactive; PglD inh: inactive; SR-BI uptake up: inactive

What do the screens show for `Cc1cc(Br)c(OCc2ccc(C(=O)N/N=C3\CC4CC=CC34)cc2)c(Br)c1` (centres undefined)?
Rtt109 Vps75: inactive; Glyco luc inh: inactive; SR-BI HDL uptake: 84; HIV Env fusion: inactive; SR-BI uptake up: inactive

How did O=C(N/N=C/c1ccc(-c2cccc([N+](=O)[O-])c2)o1)c1ccc([N+](=O)[O-])cc1 do in these assays?
Rtt109 Vps75: inactive; Glyco luc inh: inactive; SR-BI HDL uptake: 82; HIV Env fusion: inactive; SR-BI uptake up: inactive

What do the screens show for `COc1ccc2nc(NC(=O)CCn3cccc3)sc2c1`?
Rtt109 Vps75: inactive; Glyco luc inh: inactive; SR-BI HDL uptake: inactive; PglD inh: inactive; SR-BI uptake up: inactive

How did O=C(N/N=C/c1sc(N2CCOCC2)nc1-c1ccccc1)c1cccc(S(=O)(=O)N2CCOCC2)c1 do in these assays?
Rtt109 Vps75: inactive; Glyco luc inh: inactive; HIV Env fusion: 88.2

What do the screens show for `COc1cc(-c2cc3nc(NCCOc4ccccc4)ccn3n2)cc(OC)c1OC`?
Glyco luc inh: 46; HIV Env fusion: inactive; PglD inh: inactive

How did CCCCOC(=O)C[N+](C)(C)CCOC1CC2CCC1(C)C2(C)C (centres undefined) do in these assays?
Glyco luc inh: inactive; SR-BI HDL uptake: inactive; HIV Env fusion: 103; PglD inh: inactive; SR-BI uptake up: inactive

What do the screens show for `C[C@@H]1CN([C@@H](C)CO)C(=O)c2c(c3ccccc3n2C)-c2ccccc2CO[C@@H]1CN(C)Cc1cccnc1`?
HIV Env fusion: inactive; PglD inh: inactive

How did O=C(c1ccc2ncsc2c1)N1CCN(c2ccccc2Cl)CC1 do in these assays?
Rtt109 Vps75: inactive; Glyco luc inh: inactive; SR-BI HDL uptake: inactive; HIV Env fusion: inactive; PglD inh: inactive; SR-BI uptake up: inactive

How did CN1C(=O)c2cc(NC(=O)Cc3cccs3)ccc2OC[C@H]2O[C@H](CC(=O)N[C@H]3CCN(Cc4ccccc4)C3)CC[C@H]21 do in these assays?
HIV Env fusion: inactive; PglD inh: inactive

How did CCOC(=O)c1sc(NC(=O)c2ccc(Cl)s2)cc1C do in these assays?
Rtt109 Vps75: inactive; Glyco luc inh: inactive; SR-BI HDL uptake: inactive; HIV Env fusion: inactive; PglD inh: inactive; SR-BI uptake up: inactive

How did C[C@@]12C(=O)Nc3ccc(Br)cc3C(=O)N1[C@H]1c3cc(Cl)ccc3OC[C@@H]1[C@@H]2c1ccccc1 do in these assays?
Rtt109 Vps75: inactive; Glyco luc inh: inactive; SR-BI HDL uptake: inactive; PglD inh: inactive; SR-BI uptake up: inactive

How did CO[C@H](C(=O)N(C)C[C@@H]1OCc2ccccc2-c2c(n(C)c3ccccc23)C(=O)N([C@H](C)CO)C[C@@H]1C)c1ccccc1 do in these assays?
Glyco luc inh: inactive; HIV Env fusion: 78; PglD inh: inactive

How did COc1cc(O)cc2c1[C@@H]1Oc3c(ccc(O)c3CC=C(C)C)[C@@H]1CO2 do in these assays?
Rtt109 Vps75: inactive; Glyco luc inh: inactive; SR-BI HDL uptake: 85; PglD inh: inactive; SR-BI uptake up: inactive

How did COc1ccc(/C=N/NC(=O)c2nc(-c3ccccc3)cc(-c3ccccc3)n2)cc1OC do in these assays?
Rtt109 Vps75: inactive; Glyco luc inh: inactive; SR-BI HDL uptake: inactive; SR-BI uptake up: inactive

Results for CCCCN(C(=O)c1cc(S(=O)(=O)N2CCOCC2)ccc1Cl)c1c(N)n(CC(C)C)c(=O)[nH]c1=O ?
Rtt109 Vps75: inactive; Glyco luc inh: inactive; SR-BI HDL uptake: inactive; HIV Env fusion: 59.0; SR-BI uptake up: inactive

How did COc1cc2c(oc(=O)c3cc(C)cc(OC)c32)c2c(C3OC(C)C(O)C(C)(O)C3O)ccc(O)c12 (centres undefined) do in these assays?
Rtt109 Vps75: inactive; Glyco luc inh: inactive; SR-BI HDL uptake: inactive; HIV Env fusion: 56.3; SR-BI uptake up: inactive

How did COc1ccccc1CNc1nc(NCCOc2ccccc2Cl)c2sccc2n1 do in these assays?
Glyco luc inh: inactive; HIV Env fusion: 72.4; PglD inh: inactive

What do the screens show for `Cc1noc(C)c1S(=O)(=O)Nc1ccc2c(c1)CC(=O)N([C@@H](C)CO)C[C@@H](C)[C@H](CN(C)Cc1ccc(Cl)c(Cl)c1)O2`?
HIV Env fusion: 85.2[16.7 µM]; PglD inh: inactive

Results for CCOC(=O)SC1=N/C(=C\c2ccc(N(C)C)cc2)C(=O)S1 ?
Rtt109 Vps75: inactive; Glyco luc inh: inactive; SR-BI HDL uptake: inactive; SR-BI uptake up: inactive

How did Cc1cc(C(=O)Nc2sc3c(c2C#N)CCC(C)C3)cs1 (centres undefined) do in these assays?
Rtt109 Vps75: inactive; Glyco luc inh: inactive; SR-BI HDL uptake: 75; HIV Env fusion: inactive; PglD inh: inactive; SR-BI uptake up: inactive
